Experimental data: ChEMBL document CHEMBL1629663, “Postantibiotic effects of telavancin against 16 gram-positive organisms” (Antimicrob Agents Chemother, 2009)
Values after ≈ are worked out from the molar mass of the structure shown.

Key:
Assay type in all cases: functional
Staphylococcus aureus [1] = assay: Antimicrobial activity against vancomycin-resistant-, methicillin-resistant Staphylococcus aureus 510 assessed as time required to induce sub-MIC effect at 0.3 times MIC exposed for 2 hrs by plate counting method
In short: (§1)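 Sub-MIC effect: cultures not preexposed to drug were diluted and handled as in the PA-SME procedure in Mueller-Hinton broth with final 0.2, 0.3 or 0.4× MIC, plus a drug-free control. Viable plate counts were taken every 2 h until McFarland 1 turbidity. Duration was derived from growth curves. Two experiments were run, each with a new inoculum.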

Enterococcus faecalis [2] = assay: Antimicrobial activity against Enterococcus faecalis ATCC 29212 assessed as time required to induce post antibiotic sub-MIC effect at 0.4 times MIC […] by plate counting method
In short: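 Mueller-Hinton broth cultures of about 5 × 10^6 CFU/ml were pre-exposed to telavancin at 10× MIC for 1 h at 35°C, then diluted 1:1,000. Telavancin was re-added to final 0.2, 0.3 or 0.4× MIC, alongside a drug-free tube. Viable counts were taken before exposure, after dilution, then every 2 h until McFarland no. 1 turbidity. Duration comes from log10 CFU/ml-versus-time plots; two separate experiments with fresh inocula.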

Staphylococcus aureus [3] = assay: Antimicrobial activity against vancomycin-intermediate-, methicillin-resistant Staphylococcus aureus 1984 assessed as time required to induce sub-MIC effect at 0.2 times MIC […] by plate counting method
In short: (§2)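 SME, viable plate count method: no prior drug exposure. About 5 × 10^6 CFU/ml in Mueller-Hinton broth at 35°C received 0.2, 0.3 or 0.4× MIC, alongside a drug-free tube. Counts were taken at the start, then every 2 h until McFarland no. 1 turbidity, as log10 CFU/ml against time. Two separate experiments, each with a new inoculum.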

Staphylococcus aureus [4] = assay: Antimicrobial activity against vancomycin-intermediate-, methicillin-resistant Staphylococcus aureus 770 assessed as time required to induce post antibiotic sub-MIC effect at 0.3 times MIC […] by plate counting method
In short: (§3)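 PAE was first induced with 10× MIC for 1 h at 35°C (inoculum about 5 × 10^6 CFU/ml, Mueller-Hinton broth) and ended by 1:1,000 dilution. Cultures were then split and given 0.2, 0.3 or 0.4× MIC, with one tube left without drug. Viable counts were taken before exposure, after dilution, then every 2 h until McFarland no. 1 turbidity. Two separate experiments, each with a new inoculum.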

Staphylococcus aureus [5] = assay: Antimicrobial activity against vancomycin-intermediate-, methicillin-resistant Staphylococcus aureus 555 assessed as post-antibiotic effect at 10 times MIC pre-exposed to Telavancin for 1 hr by plate counting method
In short: (§4)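 Viable plate count method in Mueller-Hinton broth. Direct colony suspension inoculum of about 5 × 10^6 CFU/ml was exposed to 10× MIC for 1 h at 35°C in a shaking water bath, then diluted 1:1,000 to remove drug. Counts were taken before exposure, at 0 h, then every 2 h until McFarland no. 1 turbidity. PAE = T − C, the time to a 1 log10 rise versus an unexposed growth control.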

Staphylococcus aureus [6] = assay: Antimicrobial activity against vancomycin-susceptible-, methicillin-resistant Staphylococcus aureus ATCC 33591 assessed as time required to induce post antibiotic sub-MIC effect at 0.3 times MIC […] by plate counting method
In short: (§5)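 After 1 h preexposure to 10× MIC at 35°C and 1:1,000 dilution, cultures were split, and drug was re-added to final 0.2, 0.3 or 0.4× MIC, with a drug-free tube. Viable counts were taken every 2 h until McFarland 1 turbidity. Duration was derived from log10 CFU/ml versus time curves. Two experiments were run, each with a new inoculum.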

Staphylococcus aureus [7] = assay: Antimicrobial activity against vancomycin-susceptible-, methicillin-resistant Staphylococcus aureus 1130 assessed as time required to induce post antibiotic sub-MIC effect at 0.4 times MIC […] by plate counting method; in short: as §5
Staphylococcus aureus [8] = assay: Antimicrobial activity against heterogenous vancomycin-intermediate-, methicillin-resistant Staphylococcus aureus 873 assessed as time required to induce sub-MIC effect at 0.3 times MIC […] by plate counting method; in short: as §2
Staphylococcus aureus [9] = assay: Antimicrobial activity against vancomycin-intermediate-, methicillin-resistant Staphylococcus aureus 770 assessed as time required to induce sub-MIC effect at 0.2 times MIC […] by plate counting method; in short: as §2
Staphylococcus aureus [10] = assay: Antimicrobial activity against vancomycin-intermediate-, methicillin-resistant Staphylococcus aureus 1287 by microdilution method
Staphylococcus aureus [11] = assay: Antimicrobial activity against vancomycin-intermediate-, methicillin-resistant Staphylococcus aureus 770 assessed as time required to induce post antibiotic sub-MIC effect at 0.4 times MIC […] by plate counting method; in short: as §3
Staphylococcus aureus [12] = assay: Antimicrobial activity against vancomycin-intermediate-, methicillin-resistant Staphylococcus aureus 555 assessed as time required to induce post antibiotic sub-MIC effect at 0.2 times MIC […] by plate counting method; in short: as §3
Staphylococcus aureus [13] = assay: Antimicrobial activity against vancomycin-susceptible-, methicillin-resistant Staphylococcus aureus 1307 assessed as time required to induce sub-MIC effect at 0.3 times MIC exposed for 2 hrs by plate counting method; in short: as §1
Staphylococcus aureus [14] = assay: Antimicrobial activity against vancomycin-intermediate-, methicillin-resistant Staphylococcus aureus 770 assessed as post-antibiotic effect at 10 times MIC pre-exposed to Telavancin for 1 hr by plate counting method; in short: as §4
Streptococcus agalactiae = assay: Antimicrobial activity against Streptococcus agalactiae HMC 5 assessed as post-antibiotic effect at 10 times MIC pre-exposed to Telavancin for 1 hr by plate counting method
In short: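 Organisms were suspended in Mueller-Hinton broth from overnight blood agar colonies at about 5 × 10^6 CFU/ml. Cultures were exposed to telavancin at 10× MIC for 1 h at 35°C in a shaking water bath, then diluted 1:1,000 to remove the drug, with an untreated growth control. Viable counts were taken before exposure, at 0 h, then every 2 h until McFarland no. 1 turbidity. PAE = T − C, the time to a 1 log10 rise. Two experiments.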

Enterococcus faecalis [15] = assay: Antimicrobial activity against Enterococcus faecalis HMC 571 assessed as time required to induce sub-MIC effect at 0.4 times MIC exposed for 2 hrs by plate counting method
In short: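 Unexposed Mueller-Hinton broth cultures (about 5 × 10^6 CFU/ml, 35°C) were handled as in the PA-SME set but without the 10× MIC pre-exposure. They were diluted 1:1,000, then given telavancin at final 0.2, 0.3 or 0.4× MIC, with a drug-free control. Viable counts were taken every 2 h until McFarland no. 1 turbidity. Effect duration comes from log10 CFU/ml-time plots; two separate experiments with new inocula.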

Staphylococcus aureus [16] = assay: Antimicrobial activity against vancomycin-resistant-, methicillin-resistant Staphylococcus aureus 510 assessed as post-antibiotic effect at 10 times MIC pre-exposed for 1 hr by plate counting method
In short: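 Direct colony suspensions (~5 × 10^6 CFU/ml) were exposed to 10× MIC for 1 h at 35°C with shaking in Mueller-Hinton broth, then diluted 1:1,000 to remove drug. Viable plate counts were taken before exposure, at 0 h, then every 2 h until turbidity reached McFarland 1. PAE = T − C, the time for counts to rise 1 log10 versus the unexposed control. Two separate experiments were run.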

Staphylococcus aureus [17] = assay: Antimicrobial activity against vancomycin-intermediate-, methicillin-resistant Staphylococcus aureus 1984 assessed as post-antibiotic effect at 10 times MIC pre-exposed to Telavancin for 1 hr by plate counting method; in short: as §4

In the case of `CCCCCCCCCCNCCN[C@@]1(C)C[C@H](O[C@H]2[C@H](Oc3c4cc5cc3Oc3ccc(cc3Cl)[C@@H](O)[C@@H](NC(=O)[C@@H](CC(C)C)NC)C(=O)N[C@@H](CC(N)=O)C(=O)N[C@H]5C(=O)N[C@H]3C(=O)N[C@H](C(=O)N[C@H](C(=O)O)c5cc(O)c(CNCP(=O)(O)O)c(O)c5-c5cc3ccc5O)[C@H](O)c3ccc(c(Cl)c3)O4)O[C@H](CO)[C@@H](O)[C@@H]2O)O[C@@H](C)[C@H]1O` [TELAVANCIN], the PAE (Staphylococcus aureus [1]) is reported as 2.3 h, the PAE (Enterococcus faecalis [2]) is reported as over 10.7 h and the PAE (Staphylococcus aureus [3]) is reported as 1 h. The PAE (Staphylococcus aureus [4]) was 6.3 h, the PAE (Staphylococcus aureus [5]) was 3.4 h and the PAE (Staphylococcus aureus [6]) was over 10 h. For the same compound, the PAE (Staphylococcus aureus [7]) was over 10 h, the PAE (Staphylococcus aureus [8]) was 0.5 h and the PAE (Staphylococcus aureus [9]) was 0.7 h. For the same compound, the MIC (Staphylococcus aureus [10]) was 0.5 µg/mL (≈ 0.285 µM), the PAE (Staphylococcus aureus [11]) was 9.6 h and the PAE (Staphylococcus aureus [12]) was 5.9 h. It also gave a PAE (Staphylococcus aureus [13]) of 2.6 h, a PAE (Staphylococcus aureus [14]) of 1.6 h and a PAE (Streptococcus agalactiae) of 0.4 h. For the same compound, the PAE (Enterococcus faecalis [15]) was 9.6 h, the PAE (Staphylococcus aureus [16]) was 1.3 h and the PAE (Staphylococcus aureus [17]) was 0.9 h.
